Converted amounts (≈) assume the structure as drawn.
Assays:
L6 = experiment: Cytotoxicity against rat L6 cells after 72 hrs by resazurin assay; format: cell-based; details: L6, 72 h
Summary of the method: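 L-6 cells seeded at 4 × 10⁴ cells/ml in RPMI 1640 with 10% FBS and 2 mM L-glutamine. After 24 h, medium replaced with serial drug dilution and incubated for 72 h at 37°C in 5% CO2. Resazurin added for 2–4 h, fluorescence read at ex 536/em 588 nm. IC50 from sigmoidal curve. Duplicate, with an independent repeat for actives.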

[1] = test system: Trypanosoma brucei rhodesiense; experiment: Trypanocidal activity against Trypanosoma brucei rhodesiense STIB 900 bloodstream form after 72 hrs by resazurin assay; format: functional, organism-based; details: STIB 900, 72 h
Summary of the method: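 T. b. rhodesiense STIB 900 bloodstream forms in MEM with 2-mercaptoethanol and 15% heat-inactivated horse serum, with serial drug dilutions. Incubated 72 h at 37°C in 5% CO2. Resazurin added for 2–4 h more, fluorescence read at ex 536/em 588 nm. IC50 from sigmoidal curve. Duplicate, with an independent repeat for actives.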

Leishmania amazonensis [2] = experiment: Inhibition of sterol biosynthesis in Leishmania mexicana amazonensis promastigotes assessed as reduction in exogenous cholesterol level at 3 uM after 96 hrs by gas-liquid chromatography; format: functional; design: scale not given: the % may be the effect or the level left
Summary of the method: (§1)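 L. mexicana promastigotes exposed to compound for 96 h. Total lipids extracted and neutral sterols separated from polar lipids by silicic acid column chromatography. Sterols analysed by TLC and by quantitative capillary gas-liquid chromatography with mass spectrometry. Composition expressed as mass % of free sterols, compared with untreated control.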

Trypanosoma cruzi = experiment: Antitrypanosomal activity against trypomastigotes of Trypanosoma cruzi Tulahuen C2C4 containing lacZ gene in rat L6 cells after 4 days by chlorophenol red-beta-D-galactopyranoside/Nonidet assay; format: functional, organism-based; details: Tulahuen C2C4, L6, 96 h
Summary of the method: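 L-6 rat myoblasts seeded at 2,000 cells/well in RPMI 1640 with 10% FBS and 2 mM L-glutamine. After 24 h, 5,000 T. cruzi Tulahuen C2C4 lacZ trypomastigotes added with serial drug dilution. Incubated at 37°C in 5% CO2 for 4 days. CPRG/Nonidet substrate added and colour read at 540 nm after 2–4 h. IC50 from sigmoidal curve. Duplicate determinations.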

Leishmania amazonensis [3] = experiment: Inhibition of sterol biosynthesis in Leishmania mexicana amazonensis promastigotes assessed as reduction in endogenous episterol level at 1 uM after 96 hrs by gas-liquid chromatography; format: functional; design: scale not given: the % may be the effect or the level left; summary of the method: as §1
Leishmania amazonensis [4] = experiment: Antileishmanial activity against Leishmania mexicana amazonensis promastigotes by trypan blue exclusion method; format: functional, organism-based
Summary of the method: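 L. mexicana amazonensis promastigotes cultured in liver infusion-tryptose medium with lactalbumin and 10% FCS at 26°C, unagitated. Cultures started at 2 × 10⁶ cells/ml and drug added at 0.5–1 × 10⁷ cells/ml. Density counted by electronic particle counter and hemocytometer. Viability by trypan blue exclusion. Triplicate growth experiments.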

Leishmania amazonensis [5] = experiment: Inhibition of sterol biosynthesis in Leishmania mexicana amazonensis promastigotes assessed as reduction in endogenous 5-dehydro episterol level at 1 uM after 96 hrs by gas-liquid chromatography; format: functional; design: scale not given: the % may be the effect or the level left; summary of the method: as §1
Plasmodium falciparum = experiment: Antiplasmodial activity after 48 hrs against chloroquine and pyrimethamine-resistant Plasmodium falciparum K1 in human erythrocytes by [3H]hypoxanthine uptake; format: functional, organism-based
Summary of the method: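 P. falciparum K1 in human red cells in RPMI 1640 with 5% Albumax, exposed to serial drug dilutions. Incubated 48 h at 37°C under reduced oxygen, then 0.5 μCi [³H]hypoxanthine per well for 24 h more. Cells harvested onto glass-fibre filters and counted by scintillation. Result expressed as % of untreated control, with IC50 from sigmoidal curve. Duplicate, plus an independent repeat for actives.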

Leishmania donovani = experiment: Antileishmanial activity against Leishmania donovani MHOM/ET/67/L82 axenic amastigotes after 72 hrs by resazurin assay; format: functional, organism-based; details: MHOM/ET/67/L82, 72 h
Summary of the method: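 L. donovani MHOM/ET/67/L82 amastigotes grown axenically at 37°C in synthetic minimal medium at pH 5.4 with 10% heat-inactivated FBS under 5% CO2. 1 × 10⁵ amastigotes per well with seven threefold dilutions, 30 to 0.041 μg/ml. After 72 h, resazurin added for 2–4 h more. Fluorescence read at ex 536/em 588 nm. IC50 taken from sigmoidal curve. Run in duplicate, with an independent repeat for actives.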

Leishmania amazonensis [6] = experiment: Inhibition of sterol biosynthesis in Leishmania mexicana amazonensis promastigotes assessed as reduction in exogenous cholesterol level at 1 uM after 96 hrs by gas-liquid chromatography; format: functional; design: scale not given: the % may be the effect or the level left; summary of the method: as §1
Leishmania amazonensis [7] = experiment: Inhibition of sterol biosynthesis in Leishmania mexicana amazonensis promastigotes assessed as reduction in endogenous episterol level at 3 uM after 96 hrs by gas-liquid chromatography; format: functional; design: scale not given: the % may be the effect or the level left; summary of the method: as §1
Leishmania amazonensis [8] = experiment: Inhibition of sterol biosynthesis in Leishmania mexicana amazonensis promastigotes assessed as reduction in endogenous 5-dehydro episterol level at 10 uM after 96 hrs by gas-liquid chromatography; format: functional; design: scale not given: the % may be the effect or the level left; summary of the method: as §1
Leishmania amazonensis [9] = experiment: Inhibition of sterol biosynthesis in Leishmania mexicana amazonensis promastigotes assessed as reduction in endogenous episterol level at 10 uM after 96 hrs by gas-liquid chromatography; format: functional; design: scale not given: the % may be the effect or the level left; summary of the method: as §1
[10] = target: T1, Farnesyltransferase, putative (Leishmania major, UniProt Q4Q5W4); experiment: Inhibition of Leishmania major recombinant squalene synthase expressed in Escherichia coli by liquid scintillation counter
T1 sequence (Q4Q5W4 whole entry): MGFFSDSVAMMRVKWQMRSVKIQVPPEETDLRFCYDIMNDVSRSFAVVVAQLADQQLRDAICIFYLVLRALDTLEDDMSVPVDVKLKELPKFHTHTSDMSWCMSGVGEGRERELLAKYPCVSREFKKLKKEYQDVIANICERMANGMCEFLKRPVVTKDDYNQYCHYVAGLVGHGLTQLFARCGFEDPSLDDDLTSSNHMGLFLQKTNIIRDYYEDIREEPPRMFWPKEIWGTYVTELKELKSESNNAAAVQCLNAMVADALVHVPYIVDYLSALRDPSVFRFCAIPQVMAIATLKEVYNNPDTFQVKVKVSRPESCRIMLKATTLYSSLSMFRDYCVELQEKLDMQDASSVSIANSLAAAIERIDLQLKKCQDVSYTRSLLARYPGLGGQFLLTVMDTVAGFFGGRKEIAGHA
Summary of the method: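 Soluble E. coli extract expressing L. major SQS truncated by 16 N-terminal and 40 C-terminal residues. Buffer: 50 mM phosphate pH 7.4, 20 mM MgCl2, 5 mM CHAPS, 1% Tween 80, 10 mM DTT, BSA, 0.25 mM NADPH, and a glucose-6-phosphate/G6PDH regenerating system. Substrate 0.5 μM radiolabelled farnesyl pyrophosphate. Squalene band counted by scintillation. IC50 from hyperbolic plot of five concentrations in duplicate, usually run twice.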

Leishmania amazonensis [11] = experiment: Inhibition of sterol biosynthesis in Leishmania mexicana amazonensis promastigotes assessed as reduction in exogenous cholesterol level at 10 uM after 96 hrs by gas-liquid chromatography; format: functional; design: scale not given: the % may be the effect or the level left; summary of the method: as §1
Leishmania amazonensis [12] = experiment: Inhibition of sterol biosynthesis in Leishmania mexicana amazonensis promastigotes assessed as reduction in endogenous 5-dehydro episterol level at 3 uM after 96 hrs by gas-liquid chromatography; format: functional; design: scale not given: the % may be the effect or the level left; summary of the method: as §1
Leishmania amazonensis [13] = experiment: Inhibition of sterol biosynthesis in Leishmania mexicana amazonensis promastigotes assessed as reduction in endogenous cholesta-5,7,24-trien-3beta-ol level at 10 uM after 96 hrs by gas-liquid chromatography; format: functional; design: scale not given: the % may be the effect or the level left; summary of the method: as §1

Compound	IC50 (L6)	IC50 [1]	Activity (Leishmania amazonensis [2])	IC50 (Trypanosoma cruzi)	Activity (Leishmania amazonensis [3])	MIC (Leishmania amazonensis [4])	Activity (Leishmania amazonensis [5])	IC50 (Plasmodium falciparum)	IC50 (Leishmania donovani)	Activity (Leishmania amazonensis [6])	Activity (Leishmania amazonensis [7])	Activity (Leishmania amazonensis [8])	Activity (Leishmania amazonensis [9])	IC50 [10]	Activity (Leishmania amazonensis [11])	Activity (Leishmania amazonensis [12])	Activity (Leishmania amazonensis [13])
CCCCCCOc1ccc(C#CC2(O)CN3CCC2CC3)cc1 (stereo not drawn)	15.9 µM	0.5 µM	>99%	5.6 µM	14.6%	1 µM (≈ 0.327 µg/mL)	65%	0.7 µM	4.7 µM	20.4%							
C1=C(c2ccc3ccccc3c2)C2CCN1CC2	101 µM	24.2 µM	35.9%	34.1 µM		3 µM (≈ 0.706 µg/mL)		11 µM	12.3 µM		28.9%	52%	14.2%	> 1 µM	33.8%	35.2%	
OC1(C#Cc2ccc(OCc3ccccc3)cc2)CN2CCC1CC2 (stereo not drawn)	45 µM	1.9 µM	>99%	9.6 µM	8.4%	1 µM (≈ 0.333 µg/mL)	17%	1.9 µM	3.2 µM	74.6%							
Cc1cc(C)cc(C#CC2(O)CN3CCC2CC3)c1 (stereo not drawn)	175 µM	9.2 µM	19.6%	18.9 µM		10 µM (≈ 2.55 µg/mL)		4.3 µM	12.6 µM		12%	39.9%	11.9%	> 1 µM	48.2%	68.4%	
CC(C)OC(=O)c1ccc(C2=CN3CCC2CC3)cc1	152 µM	7.2 µM	74.5%	23 µM	12.8%	3 µM (≈ 0.814 µg/mL)	42.8%	14 µM	1.1 µM	44.4%	25.5%			> 1 µM			
CCOC(=O)c1ccc(C#CC2(O)CN3CCC2CC3)cc1 (stereo not drawn)	171 µM	3.3 µM	35.9%	5.6 µM		10 µM (≈ 2.99 µg/mL)		4 µM	28.7 µM		9.5%			4.25 µM		54.6%	>99%
CCOC(=O)c1ccc(C#C[C@H]2CN3CCC2C[C@@H]3CO)cc1 (stereo partly drawn)	55.2 µM	3.8 µM		18.8 µM		> 10 µM		1.1 µM	> 96 µM			55.5%	11.4%	> 1 µM	23.6%		9.5%
COc1ccc(COc2ccc(C#CC3(O)CN4CCC3CC4)cc2)cc1OC (stereo not drawn)	78.7 µM	3.4 µM	15.6%	13.4 µM		1 µM (≈ 0.393 µg/mL)		2 µM	4.6 µM		14.6%	38.8%	16.6%		44.6%	69.8%	
OC[C@@H]1CC2CCN1C[C@@H]2C#Cc1ccc2ccccc2c1 (stereo partly drawn)	40.1 µM	1.1 µM		4.7 µM		> 10 µM		2.1 µM	22.6 µM			68.4%	9.6%	> 1 µM	15.4%		6.6%
C1=C(c2cnc3ccccc3c2)C2CCN1CC2	276 µM	22.4 µM		51.1 µM		> 10 µM		15 µM	72.4 µM			74.5%	7.3%	> 1 µM	18.2%		
OC[C@H]1CC2CCN1C[C@@H]2C#Cc1cnc2ccccc2c1 (stereo partly drawn)	38.9 µM	10.9 µM		33.8 µM		> 10 µM		2.7 µM	40.3 µM			69.7%	11.6%	> 1 µM	18.7%		

From ChEMBL document CHEMBL1137637, “Quinuclidine derivatives as potential antiparasitics” (Antimicrob Agents Chemother, 2007)
